Measured values taken from PubChem BioAssay AID651999 (Sanford-Burnham Center for Chemical Genomics, 2013).
The whole screen tested about 360,000 compounds, of which about 1,400 (0.39%) were called active. The entries come from a sample that favours actives as a whole. A number with no mark means an inactive call.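 The calls were made as follows: active = pattern-corrected inhibition above about 35%, with an unprinted fluorescence ratio check between 0.5 and 1.5 (limit read from the data, passing the limit was not always enough); inactive = the rest.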

Each molecule was assayed against COP9 signalosome complex subunit 5 (Homo sapiens) (UniProt Q92905) (assay: CSN5 deneddylase inhibitors on cullin-RING ligase – biochemical, fluorescence polarization, uHTS, primary screen (AID 651999;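 also: 0% = enzyme with substrate and 100% = substrate without enzyme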)). Conditions: Purified CSN, SCF-Nedd8-OG deneddylation, at 12.5 µM, active compounds read high.
Chain of COP9 signalosome complex subunit 5 (Homo sapiens) (Q92905 whole entry, looked up, one chain of several): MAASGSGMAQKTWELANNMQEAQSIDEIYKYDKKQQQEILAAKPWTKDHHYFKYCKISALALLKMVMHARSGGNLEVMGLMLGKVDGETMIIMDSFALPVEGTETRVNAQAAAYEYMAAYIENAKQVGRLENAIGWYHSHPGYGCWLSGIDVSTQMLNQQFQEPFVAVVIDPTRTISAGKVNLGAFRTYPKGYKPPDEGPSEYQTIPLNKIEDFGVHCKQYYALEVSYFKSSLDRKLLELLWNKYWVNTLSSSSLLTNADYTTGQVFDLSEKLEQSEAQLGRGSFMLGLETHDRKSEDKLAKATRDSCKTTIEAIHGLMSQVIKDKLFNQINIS
In short: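 Material: human Csn5 produced in HEK293T cells; Input: enzyme 0.24 nM; Reagent: SCFSkp2-Nedd8OG substrate at 10 nM final; Dosing: 12.5 µM compound; Incubation: 90 min reaction at room temperature; Detection: fluorescence polarization of the substrate; Evaluation: % inhibition of substrate cleavage by Csn5; Control set: substrate-only high control, full reaction low control.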
COc1ccc(C2=Nc3ccccc3NC(=O)C2N(C(=O)c2cc3ccccc3[nH]2)c2ccccc2)cc1 (centres undefined) gave an inhibition of 1.01%.
Work on OC[C@@H]1CN(Cc2cccs2)C[C@H](n2cnc3c(Nc4ccccc4)ncnc32)O1 yielded an inhibition of 1.6%.
CCOC(=O)C1CCCN(CCSc2ccc(C)cc2)C1 (centres undefined) was tested, and the inhibition was -0.91%.
Molecule COc1ccccc1CNC(=O)CCCNS(=O)(=O)c1cccc2nsnc12 has an inhibition of 1.39%.
For CC(Oc1ccccc1)C(=O)Nc1oc(-c2ccco2)c(-c2ccco2)c1C#N (centres undefined), the inhibition was 38.5% (active).
In the case of CNC(=O)/C(C#N)=C/c1c(F)cccc1Cl, the inhibition is reported as -0.2%.
COc1ccc(NS(=O)(=O)c2ccc(C)c(C(=O)NCC(c3cccs3)N3CCOCC3)c2)cc1 (centres undefined) was tested, and the inhibition was 1.17%.
For CN1/C(=c2/s/c(=C3/C(=O)N(c4ccccc4)NC3=Nc3ccccc3)n(C)c2=O)C(C)(C)c2ccccc21, the inhibition was 41.7% (active).
CC(C)Cn1c(N)c(C(=O)NCc2cccs2)c2nc3ccccc3nc21 was tested, and the inhibition was 36% (active).
Work on COCCCn1c(C(=O)NC2CCCCC2)cc2c(=O)n3cccc(C)c3nc21 yielded an inhibition of -3.61%.
For C/C(=N\NC(N)=S)c1cccnc1, the inhibition was -5.1%.
With Cn1c(=O)[nH]c2c(c(C(=O)O)nn2C)c1=O the inhibition was -1.75%.
CCOC(=O)C1(Cc2cccc(OC)c2)CCN(C(C)CC(C)(C)O)CC1 (centres undefined) gave an inhibition of 0.5%.
In the case of CC1(C2CC2)NC(=O)N(CC(=O)N2CCN(c3ccccc3F)CC2)C1=O (centres undefined), the inhibition is reported as -0.85%.
For Cc1ccc(-c2nc3c(C)cc(Br)cn3c2Cc2ccccc2)cc1, the inhibition was -3.35%.
With COc1ccc(NS(=O)(=O)c2ccc(C)c(C(=O)N(C)Cc3ccc(OC)cc3OC)c2)cc1 the inhibition was 157% (active).
Work on CC1(C)CC(=O)C2=C(C1)NCN(CCCN1CCOCC1)C2 yielded an inhibition of -5.59%.
C/C(=N/NS(=O)(=O)c1ccccc1)c1ccc(NC(=O)C(F)(F)F)cc1 gave an inhibition of -3.71%.
With Cc1cccc(OCC(=O)NCCNC(=O)c2cccnc2)c1 the inhibition was 0.16%.
In the case of Cc1ccc([C@H]2C[C@H](O)[C@@H](n3cc(COC(=O)c4ccccc4)nn3)CN2CC2CCCCC2)cc1, the inhibition is reported as -1.77%.
O=C(Nc1ccncc1)c1cc(-c2ccccn2)nc2ccc(Br)cc12 was tested, and the inhibition was 51.3% (active).
C=CCSc1nnc(Cn2c(=O)sc3ccccc32)n1C gave an inhibition of 7.9%.
O=C(CCN1C(=O)c2ccncc2C1=O)Nc1ccc2c(c1)OCCO2 was tested, and the inhibition was 5.06%.
For CN1CCN(c2ccc(S(=O)(=O)N3CCOCC3)cc2NC(=O)CCc2ccccc2)CC1, the inhibition was 2.64%.
